Measurements published in ChEMBL document CHEMBL4014272, “Design, synthesis, biological evaluation, molecular docking and QSAR studies of 2,4-dimethylacridones as anticancer agents” (Eur J Med Chem, 2017).
pIC50: −log10 of the molar value.

Tests used:
MCF7 = experiment: Growth inhibition of human MCF7 cells after 48 hrs by SRB assay; format: functional, cell-based; details: MCF7, 48 h
Summary of the method: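 MCF-7 cells in RPMI 1640 with glutamine and 10% fetal calf serum, 37 °C, 5% CO2. Log-phase cells plated, attached 24 h, then exposed to varying compound concentrations for 48 h; ethanol vehicle controls. Survival by SRB, absorbance 540 nm versus control; each dilution in triplicate, IC50 from mean of triplicates.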

NCI/ADR-RES = experiment: Growth inhibition of human MCF7/ADR cells after 48 hrs by SRB assay; format: functional, cell-based
Summary of the method: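 Doxorubicin-selected MCF-7/ADR cells maintained under doxorubicin, grown in RPMI 1640 with glutamine and 10% fetal calf serum, 37 °C, 5% CO2. Log-phase cells plated, attached 24 h, exposed to varying compound concentrations for 48 h; ethanol vehicle controls. Survival by SRB absorbance versus control; triplicate readings averaged for IC50.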

[1] = molecular target: ATP-dependent translocase ABCB1 (Homo sapiens, UniProt P08183); experiment: Inhibition of ABCB1 in human MCF7/ADR cells assessed as potentiation of vinblastine-induced cytotoxicity at IC10 after 7 days by SRB assay relative to vinblastine alone; format: cell-based; details: 168 h
ATP-dependent translocase ABCB1, sequence (P08183 whole entry): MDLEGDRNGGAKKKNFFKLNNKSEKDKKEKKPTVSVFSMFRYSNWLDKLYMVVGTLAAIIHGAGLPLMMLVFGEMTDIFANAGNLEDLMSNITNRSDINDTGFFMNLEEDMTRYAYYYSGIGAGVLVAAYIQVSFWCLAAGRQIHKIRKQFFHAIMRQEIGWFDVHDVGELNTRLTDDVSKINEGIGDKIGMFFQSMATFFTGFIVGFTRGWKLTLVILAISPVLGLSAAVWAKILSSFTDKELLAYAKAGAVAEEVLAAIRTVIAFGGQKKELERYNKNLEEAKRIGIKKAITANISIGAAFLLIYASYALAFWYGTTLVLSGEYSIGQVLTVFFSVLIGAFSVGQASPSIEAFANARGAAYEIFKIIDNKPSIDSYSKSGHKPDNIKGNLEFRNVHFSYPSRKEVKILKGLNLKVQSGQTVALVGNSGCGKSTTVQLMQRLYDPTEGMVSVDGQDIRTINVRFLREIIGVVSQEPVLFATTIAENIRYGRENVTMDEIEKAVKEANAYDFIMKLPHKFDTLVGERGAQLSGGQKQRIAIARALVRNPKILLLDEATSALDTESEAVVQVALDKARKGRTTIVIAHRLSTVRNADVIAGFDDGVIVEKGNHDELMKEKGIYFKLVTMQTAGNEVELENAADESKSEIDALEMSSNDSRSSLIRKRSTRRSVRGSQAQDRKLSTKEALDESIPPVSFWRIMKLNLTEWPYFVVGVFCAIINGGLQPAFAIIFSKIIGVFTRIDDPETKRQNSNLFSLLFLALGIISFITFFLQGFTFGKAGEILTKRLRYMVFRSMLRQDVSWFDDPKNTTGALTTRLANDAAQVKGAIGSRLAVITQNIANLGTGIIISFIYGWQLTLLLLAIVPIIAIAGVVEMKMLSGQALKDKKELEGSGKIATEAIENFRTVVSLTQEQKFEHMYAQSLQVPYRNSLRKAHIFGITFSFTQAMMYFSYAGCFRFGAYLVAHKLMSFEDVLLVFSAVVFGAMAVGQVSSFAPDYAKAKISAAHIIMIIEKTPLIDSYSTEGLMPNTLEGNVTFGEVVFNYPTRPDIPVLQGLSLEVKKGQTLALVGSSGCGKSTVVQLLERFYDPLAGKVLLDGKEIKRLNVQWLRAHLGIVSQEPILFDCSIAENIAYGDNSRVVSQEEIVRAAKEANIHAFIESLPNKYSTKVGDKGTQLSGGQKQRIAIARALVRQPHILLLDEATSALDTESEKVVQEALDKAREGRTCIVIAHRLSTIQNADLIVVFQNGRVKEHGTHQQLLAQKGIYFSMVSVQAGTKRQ
Summary of the method: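 Doxorubicin-maintained MCF-7/ADR cells given vinblastine (0-100 nM, continuous 7 days per results text; methods state 0-15 nM for 48 h) alone or with modulator at its IC10. Survival by SRB versus ethanol vehicle control; vinblastine IC50 with modulator compared to vinblastine alone; triplicates averaged.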

ABCB1 (P-glycoprotein) = ABCB1 (P-glycoprotein) (Homo sapiens, UniProt P08183); experiment: Displacement of [3H]-azidopine from ABCB1 in human KBV1 cell membranes at IC50 incubated for 20 mins in dark followed by irradiation of UV-light measured after 20 mins by SDS-PAGE based autoradiography relative to control; details: probe [3H]-azidopine
ABCB1 (P-glycoprotein), sequence (P08183 whole entry): as above

| SMILES | pIC50 (MCF7) | pIC50 (NCI/ADR-RES) | inhibition (INH) [1] | inhibition at 20 min (ABCB1 (P-glycoprotein)) | fold change (FC) [1] |
| --- | --- | --- | --- | --- | --- |
| Cc1cc(C)c2c(c1)c(=O)c1ccccc1n2CCCCN(CCO)CCO | 5.40 | 5.28 | Active | 55% | – |
| Cc1cc(C)c2c(c1)c(=O)c1ccccc1n2CCCCN1CCCCC1 | 4.52 | 4.44 | – | 42% | – |
| Cc1cc(C)c2c(c1)c(=O)c1ccccc1n2CCCCl | – | – | – | 28% | – |
| Cc1cc(C)c2c(c1)c(=O)c1ccccc1n2CCCN1CCN(C)CC1 | 4.30 | 4.27 | – | 46% | 4.75 |
| CCN(CC)CCCCn1c2ccccc2c(=O)c2cc(C)cc(C)c21 | 5.08 | 5.04 | Active | 54% | – |
| CCN(CC)CCCn1c2ccccc2c(=O)c2cc(C)cc(C)c21 | 4.54 | 4.47 | – | 36% | 10.48 |
| Cc1cc(C)c2c(c1)c(=O)c1ccccc1n2CCCCN1CCN(CCO)CC1 | 5.70 | 5.59 | Active | 58% | – |
| Cc1cc(C)c2c(c1)c(=O)c1ccccc1n2CCCN1CCN(CCO)CC1 | 4.92 | 4.82 | – | 52% | 16.74 |
| Cc1cc(C)c2[nH]c3ccccc3c(=O)c2c1 | 4.10 | 4.09 | – | 33% | 1.4 |
| Cc1cc(C)c2c(c1)c(=O)c1ccccc1n2CCCN1CCCCC1 | 4.24 | 4.21 | – | 34% | 7.17 |
| Cc1cc(C)c2c(c1)c(=O)c1ccccc1n2CCCCN1CCOCC1 | 4.70 | 4.66 | Active | 36% | – |
| Cc1cc(C)c2c(c1)c(=O)c1ccccc1n2CCCN(CCO)CCO | 4.72 | 4.64 | – | 40% | 9.7 |
| Cc1cc(C)c2c(c1)c(=O)c1ccccc1n2CCCN1CCOCC1 | 4.23 | 4.19 | – | 26% | 6.4 |
| Cc1cc(C)c2c(c1)c(=O)c1ccccc1n2CCCCN1CCN(C)CC1 | 4.84 | 4.79 | – | 43% | – |
| Cc1cc(C)c2c(c1)c(=O)c1ccccc1n2CCCCCl | – | – | – | 36% | – |
| COc1cccc2c1C(=O)c1c(O)c3c(c(O)c1C2=O)C[C@@](O)(C(C)=O)C[C@@H]3O[C@H]1C[C@H](N)[C@H](O)[C@H](C)O1 [DAUNORUBICIN] | – | 5.15 | – | – | – |
| COc1ccc(CCN(C)CCCC(C#N)(c2ccc(OC)c(OC)c2)C(C)C)cc1OC (stereo unspecified) [VERAPAMIL] | – | – | – | 61% | – |
| CC[C@]1(O)C[C@@H]2CN(CCc3c([nH]c4ccccc34)[C@@](C(=O)OC)(c3cc4c(cc3OC)N(C)[C@H]3[C@@](O)(C(=O)OC)[C@H](OC(C)=O)[C@]5(CC)C=CCN6CC[C@]43[C@@H]65)C2)C1 [VINBLASTINE] | 8.49 to 8.52 | 7.16 to 7.97 | – | – | – |
